Measured values collected from several papers.
Compare with care: the assays were run in different laboratories.
Target: Cyclin-dependent kinase 2 homolog (CRK2, Plasmodium falciparum, UniProt P61075)

Cc1nn(C)cc1-c1nc2c(N3CCN(Cc4ccc(Cl)cc4)CC3)c(Cl)cnc2[nH]1  remaining binding (binding, competition with immobilised ligand; 1 µM): 100%
CN(C)c1nccc(-c2cnc3ncccn23)n1  remaining signal (cell-free assay; 1 µM): 72%
c1cncc(-c2cccc(Nc3nccc(NC4CCCCC4)n3)c2)c1  remaining binding (binding, competition with immobilised ligand; 10 µM): 100%
Nc1ncnc2occ(-c3ccc(NC(=O)Nc4cc(C(F)(F)F)ccc4F)cc3)c12  remaining signal (cell-free assay, inhibitor; 20 µM): 60%
CNC(=O)[C@@H]1CC[C@@H](n2c(-c3ccc4cnccc4c3)nc3ccc(C(=O)NCc4cccc(C(N)=O)c4)cc32)C1  remaining binding (binding, competition with immobilised ligand; 1 µM): 99%
CCN1CCN(Cc2ccc(C(=O)Nc3ccc(C)c(Oc4ccc5c(c4)CC(=O)N5)c3)cc2C(F)(F)F)CC1  remaining binding (binding, competition with immobilised ligand; 1 µM): 100%
Cc1ccc(-c2cnc([C@@]3(O)CC[C@H](C(=O)O)C(C)(C)C3)s2)cc1Nc1cccc(C(F)(F)F)n1  remaining binding (binding, competition with immobilised ligand; 1 µM): 33%
C[C@@H](c1ccc(-n2cnc3c(N)ncnc32)cc1)N1CCc2nn(C)c(Cc3ccccc3)c2C1=O  remaining binding (binding, competition with immobilised ligand; 0.1 µM): 83%
FC(F)(F)Oc1cccc(-c2cnc3ccc(-c4ccncc4)nn23)c1  remaining binding (cell-free assay, competition with immobilised ligand; 5 µM): 87%
Cc1ccc(C(=O)Nc2ccc(CN3CCN(C)CC3)c(C(F)(F)F)c2)cc1C#Cc1cnc2cccnn12  remaining activity (enzyme activity, inhibitor; 23.5 nM): 94%
COc1cnc(Nc2cccc(S(N)(=O)=O)c2)nc1N1CCN(c2ccccc2)C(=O)C1  remaining binding (binding, competition with immobilised ligand; 1 µM): 100%
Nc1ncc2c(n1)-c1c([nH]c3ccc(C#CC4CC4)cc13)CCCC2  remaining binding (binding, competition with immobilised ligand; 1 µM): 100%
O=C(NCC1CCOCC1)c1n[nH]cc1NC(=O)c1c(F)cccc1F  remaining binding (binding, competition with immobilised ligand; 1 µM): 100%
N[C@@H]1CCN(c2nccc(-c3cnn4ncccc34)n2)C1  remaining binding (binding; 1 µM): 84%
O=C(Nc1c[nH]nc1C(=O)NC1CCNCC1)c1cc(F)cc(F)c1  remaining binding (binding, competition with immobilised ligand; 1 µM): 89%
Cc1cnn2ncc(-c3ccnc(N(C)C)n3)c2c1  remaining binding (binding; 1 µM): 82%
C=CC(=O)N1CCC(C(=O)NCC(=O)N2CCN(c3nc(-c4cnc(N)nc4C(F)F)nc(N4CCOCC4)n3)CC2)CC1  remaining binding (binding, competition with immobilised ligand; 1 µM): 65%
